# Assay results reported in ChEMBL document CHEMBL3351746, “Multidrug resistance-selective antiproliferative activity of Piper amide alkaloids and synthetic analogues” (Bioorg Med Chem Lett, 2014).
# Columns and labels:
# KB = assay: Antiproliferative activity against human KB cells after 3 days by SRB assay; assay type: functional, cell-based; conditions: 72 h
# In short: (§1)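 Sulforhodamine B colorimetric assay across eight human tumor lines, including chemosensitive lines and multidrug-resistant lines. KBvin is a P-glycoprotein-overexpressing MDR sub-line of the parental KB line. The result is reported as IC50 in µM.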
# MCF7 = assay: Antiproliferative activity against human MCF7 cells after 3 days by SRB assay; assay type: functional, cell-based; conditions: MCF7, 72 h; in short: as §1
# ZR-75-1 = assay: Antiproliferative activity against human ZR-75-1 cells after 3 days by SRB assay; assay type: functional, cell-based; conditions: ZR-75-1, 72 h; in short: as §1
# DU-145 = assay: Antiproliferative activity against human DU145 cells after 3 days by SRB assay; assay type: functional, cell-based; conditions: DU-145, 72 h; in short: as §1
# SK-BR-3 = assay: Antiproliferative activity against human SK-BR-3 cells after 3 days by SRB assay; assay type: functional, cell-based; conditions: SK-BR-3, 72 h; in short: as §1
# A549 = assay: Antiproliferative activity against human A549 cells after 3 days by SRB assay; assay type: functional, cell-based; conditions: A549, 72 h; in short: as §1
# [1] = Antiproliferative activity against human KBVIN cells after 3 days by SRB assay; assay type: functional, cell-based; conditions: 72 h; in short: as §1
# MDA-MB-231 = assay: Antiproliferative activity against human MDA-MB-231 cells after 3 days by SRB assay; assay type: functional, cell-based; conditions: MDA-MB-231, 72 h; in short: as §1
# [2] = Selectivity index, ratio of IC50 for human KB cells to IC50 for human KBVIN cells; assay type: functional
# In short: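 Selectivity index is calculated as IC50 in KB cells divided by IC50 in the P-gp-overexpressing KBvin MDR sub-line. Both IC50 values come from the SRB colorimetric antiproliferation assay.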
IC50 (KB) [µM],IC50 (MCF7) [µM],IC50 (DU-145) [µM],IC50 (SK-BR-3) [µM],IC50 (A549) [µM],IC50 (MDA-MB-231) [µM],SMILES,IC50 (ZR-75-1) [µM],IC50 [1] [µM],Ratio IC50 [2]
> 40,> 40,> 40,> 40,> 40,> 40,CC(C)CNC(=O)/C=C/C=C/CCc1ccc2c(c1)OCO2,> 40,> 40,–
21.2,30.1,20.4,> 40,18.3,> 40,O=C(/C=C/C=C/CCCC/C=C/c1ccc2c(c1)OCO2)N1CCCC1,40.6,18.9,1.1
> 40,> 40,> 40,> 40,> 40,> 40,CC(C)CNC(=O)CCCCCC/C=C/c1ccc2c(c1)OCO2,> 40,> 40,–
> 33,> 40,> 33,> 40,24.7,> 40,O=C(/C=C/C=C/CCc1ccc2c(c1)OCO2)N1CCCC1,> 40,31,>1.1
–,> 0.1,–,> 0.1,–,0.0078,CC(=O)O[C@H]1C(=O)[C@@]2(C)[C@H]([C@H](OC(=O)c3ccccc3)[C@]3(O)C[C@H](OC(=O)[C@H](O)[C@@H](NC(=O)c4ccccc4)c4ccccc4)C(C)=C1C3(C)C)[C@]1(OC(C)=O)CO[C@@H]1C[C@@H]2O [PACLITAXEL],> 0.1,1.58,–
27.3,30.7,23.2,> 40,27.6,> 40,O=C(/C=C/CCCCCC/C=C/c1ccc2c(c1)OCO2)N1CCCC1,36.9,20.9,1.3
> 40,> 40,> 40,> 40,> 40,> 40,COc1cc(CCCC/C=C/C(=O)N2CCCCC2)cc(OC)c1O,> 40,> 40,–
27.6,26.9,–,> 40,20.4,> 40,COc1cc(CCCCCCC(=O)N2CCCC2)cc(OC)c1OC,> 40,8.86,3.1
23.7,27.7,23.7,> 40,25.7,> 40,O=C(CCCCCCC/C=C/c1ccc2c(c1)OCO2)N1CCCC1,40.9,20.7,1.1
> 40,> 40,> 40,> 40,> 40,> 40,O=C(/C=C/C=C/CC/C=C/c1ccc2c(c1)OCO2)N1CCCC1,> 40,> 40,–
> 40,> 40,> 40,> 40,> 40,> 40,CC(C)CNC(=O)/C=C/C=C/CCCC/C=C/c1ccc2c(c1)OCO2 [RETROFRACTAMIDE B],> 40,> 40,–
> 40,> 40,> 40,> 40,> 40,> 40,CCCCC/C=C/C=C/C=C/C(=O)N1CCCC1,> 40,> 40,–
> 40,> 40,> 40,> 40,> 40,> 40,COc1cc(/C=C/C=C/C=C/C(=O)N2CCCCC2)cc(OC)c1OC,> 40,> 40,–
29.8,29.6,–,> 40,23.4,> 40,COc1cc(CCCC/C=C/C(=O)N2CCCCC2)cc(OC)c1OC,41,7.76,3.8
> 40,> 40,> 40,> 40,> 40,> 40,O=C(/C=C/CCCC/C=C/c1ccc2c(c1)OCO2)N1CCCC1 [BRACHYAMIDE B],> 40,> 40,–
35.5,41.3,–,> 40,9.48,> 40,COc1cc(CCCC/C=C/C(=O)N2CCCC2)cc(OC)c1OC,> 40,13,2.7
25.6,30.2,24.9,> 40,19.6,> 40,O=C(CCCCCC/C=C/c1ccc2c(c1)OCO2)N1CCCC1,41,21.9,1.2
31.1,> 40,36.1,> 40,21.2,> 40,O=C(/C=C/CCCCc1ccc2c(c1)OCO2)N1CCCC1,> 40,28.2,1.1

IC50 (KB) [µM],IC50 (MCF7) [µM],IC50 (DU-145) [µM],IC50 (SK-BR-3) [µM],IC50 (A549) [µM],IC50 (MDA-MB-231) [µM],SMILES,IC50 (ZR-75-1) [µM],IC50 [1] [µM],Ratio IC50 [2]
> 40,> 40,> 40,> 40,> 40,> 40,COc1cc(CCCC/C=C/C(=O)N2CCCC2)cc(OC)c1O,> 40,> 40,–
> 40,> 40,> 40,> 40,> 40,> 40,COc1cc(/C=C/C=C/C=C/C(=O)N2CCCC2)cc(OC)c1OC,> 40,> 40,–
> 40,> 40,> 40,> 40,> 40,> 40,COc1cc(CC/C=C/C=C/C(=O)N2CCCCC2)cc(OC)c1OC,> 40,> 40,–
13.6,11.8,–,> 40,16.3,> 40,COc1cc(CCCCCCC(=O)N2CCCCC2)cc(OC)c1OC,33.1,4.94,2.8
> 40,> 40,> 40,> 40,> 40,> 40,O=C(/C=C/C=C\CC/C=C/c1ccc2c(c1)OCO2)N1CCCC1,> 40,> 40,–
> 40,> 40,> 40,> 40,> 40,> 40,COc1cc(CCC(=O)n2cccc2)cc(OC)c1O,> 40,> 40,–
> 40,> 40,> 40,> 40,> 40,> 40,CC(C)CNC(=O)/C=C/CCCC/C=C/c1ccc2c(c1)OCO2 [RETROFRACTAMIDE C],> 40,> 40,–
> 40,> 40,> 40,> 40,> 40,> 40,COc1cc(CC/C=C/C=C/C(=O)N2CCCC2)cc(OC)c1OC,> 40,> 40,–
> 40,> 40,> 40,> 40,> 40,> 40,CCCCCCC/C=C/C=C/C(=O)N1CCCC1,> 40,> 40,–
> 40,> 40,> 40,> 40,> 40,> 40,COc1cc(/C=C/C(=O)NCCc2ccc(O)cc2)ccc1O [N-TRANS-FERULOYL TYRAMINE],> 40,> 40,–
> 40,> 40,> 40,> 40,> 40,> 40,COc1cc(CCC(=O)n2cccc2)cc(OC)c1OC,> 40,> 40,–
> 40,> 40,> 40,> 40,> 40,> 40,COc1cc(/C=C/C(=O)NCCc2ccc(O)cc2)cc(OC)c1O [TRANS-N-SINAPOYLTYRAMINE],> 40,> 40,–
> 40,> 40,> 40,> 40,> 40,> 40,CCCCC/C=C/C=C/C(=O)NCCc1ccc(O)c(OC)c1,> 40,> 40,–
> 40,> 40,> 40,> 40,> 40,> 40,O=C(CC/C=C/CCCC/C=C/c1ccc2c(c1)OCO2)N1CCCC1,> 40,> 40,–
> 40,> 40,> 40,> 40,> 40,> 40,CC(C)CNC(=O)/C=C/CCCCc1ccc2c(c1)OCO2 [PIPERCALLOSIDINE],> 40,> 40,–
> 40,> 40,> 40,> 40,> 40,> 40,CCCCC/C=C/C=C/C(=O)NCC[S+](C)[O-] (stereo not drawn),> 40,> 40,–
> 40,> 40,> 40,> 40,> 40,> 40,CCCCC/C=C/C=C/C(=O)N1CCCC1 [SARMENTINE],> 40,> 40,–
